In ChEMBL document CHEMBL2384957, “Synthesis and antimicrobical evaluation of a novel class of 1,3,4-thiadiazole: derivatives bearing 1,2,4-triazolo[1,5-a]pyrimidine moiety” (2013) one finds inhibition and MIC data, which are given here for 18 compounds.

Common to all, as to format: functional
One assay relates to Rhizoctonia solani. As to the kind of experiment: Antifungal activity against Rhizoctonia solani assessed as inhibition of mycelia elongation rate at 50 ppm after 48 hrs relative to control. In short, it runs like this:
(§1)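 This was a mycelial growth assay on potato glucose agar. Samples were dissolved in DMF at 500 mg/L (stock), and 1 part solution was mixed with 9 parts thawed medium at 50 °C before plating. Solidified plates were inoculated with a 4 mm mycelium disk, inverted and incubated at 28 °C for 48 h. Medium without sample served as blank. Mycelial elongation radius was measured, in triplicate.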

Another assay relates to Cercospora beticola. Put plainly: Antifungal activity against Cercospora beticola assessed as inhibition of mycelia elongation rate at 50 ppm after 48 hrs relative to control. In short, it runs like this:
as §1

Assay [1] can be described thus: Antifungal activity against Physalospora pyricola assessed as inhibition of mycelia elongation rate at 50 ppm after 48 hrs relative to control. The conditions noted are these: Botryosphaeria berengeriana. In a few lines: as §1
Assay [2] is described as follows: Antifungal activity against Gibberella saubinettii assessed as inhibition of mycelia elongation rate at 50 ppm after 48 hrs relative to control. To be noted: Fusarium graminearum. In short, it runs like this:
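Poisoned-agar mycelial growth test: sample dissolved in DMF at 500 mg/L, 1 mL mixed into 9 mL thawed potato glucose agar at 50 °C and poured into plates. A 4 mm mycelium disk was placed on each plate, inverted, incubated 28 °C for 48 h. Mycelial elongation radius (mm) measured against a sample-free medium blank; three replicates.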

Another assay concerns Fusarium oxysporum. Put plainly: Antifungal activity against Fusarium oxysporum assessed as inhibition of mycelia elongation rate at 50 ppm after 48 hrs relative to control. In a few lines:
as §1

The next assay relates to Staphylococcus aureus. As to the kind of experiment: Antibacterial activity against Staphylococcus aureus ATCC 6538 assessed as growth inhibition after 24 hrs by two-fold serial dilution method. The conditions noted are these: ATCC 6538, 24 h. In short, it runs like this:
(§2)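 MICs were determined by two-fold serial dilution in nutrient broth, following CLSI. The inoculum came from 24 h bacterial cultures on nutrient agar at 37 ± 1 °C and was adjusted in sterile saline to 1×10⁴–10⁵ CFU/mL. Tubes were incubated at 37 ± 1 °C. MIC was read visually after 24 h, with kanamycin as the reference standard.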

A further assay has as its system Bacillus spizizenii. Put plainly: Antibacterial activity against Bacillus subtilis ATCC 6633 assessed as growth inhibition after 24 hrs by two-fold serial dilution method. The conditions noted are these: ATCC 6633, 24 h. In short, it runs like this: as §2
A further assay has as its system Pseudomonas fluorescens. Put plainly: Antibacterial activity against Pseudomonas fluorescens ATCC 13525 assessed as growth inhibition after 24 hrs by two-fold serial dilution method. To be noted: ATCC 13525, 24 h. In short, it runs like this: as §2
The subject of a further assay is Escherichia coli. Put plainly: Antibacterial activity against Escherichia coli ATCC 35218 assessed as growth inhibition after 24 hrs by two-fold serial dilution method. The conditions noted are these: ATCC 35218, 24 h. In short, it runs like this:
as §2

≈ marks a conversion by molar mass, not a printed value.

On to `Cc1cc(C)n2nc(SCc3nnc(SCc4c(F)cccc4F)s3)nc2n1`, for which the inhibition at 50 ppm amounted to 83% in the assay on Rhizoctonia solani, 60% in the assay with Cercospora beticola and 36% in the assay on Fusarium oxysporum. In addition, the inhibition stood at 73% in assay [1] and 33% in assay [2]. In addition, the MIC with Staphylococcus aureus was over 100 µg/mL; in the assay on Bacillus spizizenii it was 50 µg/mL (≈ 115 µM); in the assay with Pseudomonas fluorescens, 6.25 µg/mL (≈ 14.3 µM); in the assay on Escherichia coli, 12.5 µg/mL (≈ 28.6 µM).

In the case of `Cc1ccc(CSc2nnc(CSc3nc4nc(C)cc(C)n4n3)s2)cc1`, the values for the inhibition at 50 ppm with Rhizoctonia solani, with Cercospora beticola and in the assay on Fusarium oxysporum were 57%, 38% and 65%, respectively. Besides, the inhibition in assay [1] amounted to 74%; in assay [2], 32%. The MIC is over 100 µg/mL in the assay on Staphylococcus aureus, over 100 µg/mL with Bacillus spizizenii, 50 µg/mL (≈ 121 µM) in the assay on Pseudomonas fluorescens and 12.5 µg/mL (≈ 30.2 µM) with Escherichia coli.

For `Cc1cc(C)n2nc(SCc3nnc(SCc4ccc(F)cc4)s3)nc2n1`, the inhibition at 50 ppm in the assay on Rhizoctonia solani worked out at 55%; with Cercospora beticola, 60%; in the assay on Fusarium oxysporum, 42%. In addition, the inhibition in [1] came to 79%; in assay [2] it was 18%. The MIC was over 100 µg/mL in the assay on Staphylococcus aureus, 50 µg/mL (≈ 119 µM) in the assay on Bacillus spizizenii, 50 µg/mL (≈ 119 µM) in the assay on Pseudomonas fluorescens and 12.5 µg/mL (≈ 29.9 µM) with Escherichia coli.

Turning to `Cc1cc(C)n2nc(SCc3nnc(SCc4cccc(Br)c4)s3)nc2n1`, the values for the inhibition at 50 ppm in the assay on Rhizoctonia solani, in the assay on Cercospora beticola and with Fusarium oxysporum were 67%, 77% and 56%, respectively. The inhibition in assay [1] came to 58%; in [2], 47%. The MIC in the assay with Staphylococcus aureus was over 100 µg/mL; in the assay on Bacillus spizizenii it was 12.5 µg/mL (≈ 26.1 µM); in the assay with Pseudomonas fluorescens it was 50 µg/mL (≈ 104 µM); with Escherichia coli, 50 µg/mL (≈ 104 µM).

In the case of `Cc1cccc(CSc2nnc(CSc3nc4nc(C)cc(C)n4n3)s2)c1`, the inhibition at 50 ppm in the assay with Rhizoctonia solani was found to be 54%; in the assay on Cercospora beticola, 43%; in the assay on Fusarium oxysporum, 55%. Moreover, the inhibition in assay [1] turned out to be 72%; in [2], 45%. Further, the MIC in the assay on Staphylococcus aureus is over 100 µg/mL; in the assay on Bacillus spizizenii, over 100 µg/mL; with Pseudomonas fluorescens, 50 µg/mL (≈ 121 µM); with Escherichia coli, 12.5 µg/mL (≈ 30.2 µM).

For the compound `OCC1=C[C@H](N[C@H]2C[C@H](CO)[C@@H](O[C@@H]3O[C@H](CO)[C@@H](O)[C@H](O)[C@H]3O)[C@H](O)[C@H]2O)[C@H](O)[C@@H](O)[C@@H]1O` [VALIDAMYCIN], the results for the inhibition at 50 ppm in the assay on Rhizoctonia solani, with Cercospora beticola and in the assay with Fusarium oxysporum were 75%, 42% and 35%, respectively. The inhibition in assay [1] is 47%; in assay [2], 37%.

Turning to `Cc1cc(C)n2nc(SCc3nnc(SCc4cccc(F)c4)s3)nc2n1`, the inhibition at 50 ppm in the assay with Rhizoctonia solani is 60%; with Cercospora beticola, 41%; in the assay with Fusarium oxysporum it was 45%. Moreover, the inhibition in [1] is 71%; in assay [2] it was 17%. Further, the MIC with Staphylococcus aureus was over 100 µg/mL; in the assay on Bacillus spizizenii, over 100 µg/mL; with Pseudomonas fluorescens, 50 µg/mL (≈ 119 µM); in the assay on Escherichia coli, 12.5 µg/mL (≈ 29.9 µM).

Take `Cc1cc(C)n2nc(SCc3nnc(SCc4cccc(Cl)c4)s3)nc2n1`: the inhibition at 50 ppm turned out to be 53% in the assay on Rhizoctonia solani, 57% in the assay with Cercospora beticola and 57% with Fusarium oxysporum. Besides, the figures for the inhibition in [1] and in [2] were 66% and 15%, respectively. The MIC was over 100 µg/mL in the assay on Staphylococcus aureus, 50 µg/mL (≈ 115 µM) in the assay on Bacillus spizizenii, 100 µg/mL (≈ 230 µM) with Pseudomonas fluorescens and 25 µg/mL (≈ 57.5 µM) in the assay on Escherichia coli.

On to `CC(C)(C)C(=O)C(Oc1ccc(Cl)cc1)n1cncn1` (stereo not given) [TRIADIMEFON], for which the inhibition at 50 ppm was determined as 40% with Rhizoctonia solani, 35% in the assay on Cercospora beticola and 37% in the assay with Fusarium oxysporum. For the same compound, the inhibition was determined as 55% in assay [1] and 81% in [2].

`Cc1cc(C)n2nc(SCc3nnc(SCc4ccc(Br)cc4F)s3)nc2n1`: the inhibition at 50 ppm in the assay with Rhizoctonia solani stood at 75%; with Cercospora beticola, 62%; in the assay with Fusarium oxysporum, 38%. Further, the inhibition in [1] was found to be 82%; in assay [2], 35%. The MIC with Staphylococcus aureus is over 100 µg/mL; with Bacillus spizizenii, 50 µg/mL (≈ 101 µM); in the assay with Pseudomonas fluorescens it was 12.5 µg/mL (≈ 25.1 µM); with Escherichia coli it was 6.25 µg/mL (≈ 12.6 µM).

Take `COC(=O)Nc1nc2ccccc2[nH]1` [CARBENDAZIM]: the inhibition at 50 ppm with Rhizoctonia solani was determined as 62%; in the assay on Cercospora beticola it was 66%; in the assay on Fusarium oxysporum it was 48%. The inhibition was found to be 74% in [1] and 75% in [2].

Regarding `C=Cc1ccc(CSc2nnc(CSc3nc4nc(C)cc(C)n4n3)s2)cc1`, the inhibition at 50 ppm in the assay on Rhizoctonia solani amounted to 50%; in the assay on Cercospora beticola, 54%; in the assay on Fusarium oxysporum, 42%. For the same compound, the figures for the inhibition in [1] and in assay [2] were 72% and 78%, respectively. Moreover, the MIC was 12.5 µg/mL (≈ 29.3 µM) in the assay with Staphylococcus aureus, 50 µg/mL (≈ 117 µM) with Bacillus spizizenii, 100 µg/mL (≈ 234 µM) in the assay with Pseudomonas fluorescens and 12.5 µg/mL (≈ 29.3 µM) with Escherichia coli.

Regarding `Cc1cc(C)n2nc(SCc3nnc(SCc4cccc([N+](=O)[O-])c4)s3)nc2n1`, the figures for the inhibition at 50 ppm in the assay on Rhizoctonia solani, with Cercospora beticola and in the assay on Fusarium oxysporum were 64%, 70% and 28%, respectively. In addition, the inhibition in assay [1] amounted to 63%; in [2] it was 64%. In addition, the MIC in the assay on Staphylococcus aureus, in the assay with Bacillus spizizenii, in the assay on Pseudomonas fluorescens and in the assay with Escherichia coli was 25 µg/mL (≈ 56.1 µM) each time.

Turning to `Cc1ccc(CSc2nnc(CSc3nc4nc(C)cc(C)n4n3)s2)c([N+](=O)[O-])c1`, the inhibition at 50 ppm with Rhizoctonia solani came out at 80%; with Cercospora beticola it was 64%; with Fusarium oxysporum, 54%. For the same compound, the inhibition in [1] is 78%; in [2] it was 66%. Moreover, the MIC was determined as 25 µg/mL (≈ 54.4 µM) in the assay with Staphylococcus aureus, 25 µg/mL (≈ 54.4 µM) with Bacillus spizizenii, 1.56 µg/mL (≈ 3.39 µM) in the assay on Pseudomonas fluorescens and 12.5 µg/mL (≈ 27.2 µM) with Escherichia coli.

`Cc1cc(C)n2nc(SCc3nnc(SCc4ccccc4F)s3)nc2n1`: the inhibition at 50 ppm came to 68% with Rhizoctonia solani, 39% in the assay with Cercospora beticola and 55% in the assay on Fusarium oxysporum. For the same compound, the inhibition in [1] is 78%; in assay [2] it was 45%. Further, the MIC in the assay with Staphylococcus aureus was over 100 µg/mL; with Bacillus spizizenii it was over 100 µg/mL; with Pseudomonas fluorescens it was 25 µg/mL (≈ 59.7 µM); in the assay on Escherichia coli, 12.5 µg/mL (≈ 29.9 µM).

On to `Cc1cc(C)n2nc(SCc3nnc(SCc4ccccc4C)s3)nc2n1`, for which the inhibition at 50 ppm with Rhizoctonia solani came to 55%; in the assay on Cercospora beticola, 36%; in the assay on Fusarium oxysporum it was 50%. In addition, the inhibition in assay [1] came to 73%; in [2], 48%. In addition, the MIC with Staphylococcus aureus is over 100 µg/mL; with Bacillus spizizenii it was over 100 µg/mL; in the assay with Pseudomonas fluorescens, 25 µg/mL (≈ 60.3 µM); in the assay with Escherichia coli, 12.5 µg/mL (≈ 30.2 µM).

Turning to `Cc1cc(C)n2nc(SCc3nnc(SCc4ccc(C)c([N+](=O)[O-])c4)s3)nc2n1`, the values for the inhibition at 50 ppm with Rhizoctonia solani, in the assay on Cercospora beticola and with Fusarium oxysporum were 89%, 78% and 40%, respectively. Moreover, the results for the inhibition in [1] and in assay [2] were 68% and 41%, respectively. The MIC was over 100 µg/mL with Staphylococcus aureus, 12.5 µg/mL (≈ 27.2 µM) in the assay on Bacillus spizizenii, 12.5 µg/mL (≈ 27.2 µM) in the assay on Pseudomonas fluorescens and 25 µg/mL (≈ 54.4 µM) with Escherichia coli.

Take `NC[C@H]1O[C@H](O[C@H]2[C@H](O)[C@@H](O[C@H]3O[C@H](CO)[C@@H](O)[C@H](N)[C@H]3O)[C@H](N)C[C@@H]2N)[C@H](O)[C@@H](O)[C@@H]1O` [KANAMYCIN]: the MIC stood at 3.13 µg/mL (≈ 6.46 µM) in the assay on Staphylococcus aureus, 0.78 µg/mL (≈ 1.61 µM) in the assay on Bacillus spizizenii, 3.13 µg/mL (≈ 6.46 µM) with Pseudomonas fluorescens and 1.56 µg/mL (≈ 3.22 µM) with Escherichia coli.

One may read the inhibition as the change of the read-out against control, counted positive when it falls. As usually defined, the MIC is the smallest concentration in the dilution series that meets the test's criterion for growth inhibition.
